The source made the active and inactive calls. The rule behind the calls is not given here.
How the values were obtained:
[1] = Antiproliferative activity against human LN229 cells assessed as growth inhibition incubated for 48 hrs by MTT assay; format: functional, cell-based; conditions: LN-229, 48 h
In short: (§1)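 Cell lines were grown at 37 °C in 5% CO2 with 10% FBS and penicillin/streptomycin, in DMEM for HuH7 and LN229 and in RPMI-1640 for BxPC3 and MCF7. Cells were seeded at 10^5 per well and left 24 h to attach. Compounds were then added at […] for 48 h. MTT at 1 mg/mL was applied for 2 h at 37 °C in the dark, formazan was dissolved in DMSO and read at 570 nm. Results are relative to 0.5% DMSO vehicle control, with IC50 by linear/polynomial regression, in triplicate.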

H9c2 [2] = test: Cytotoxicity against rat H9c2 cell membrane assessed as induction of lipid peroxidation at 2.5 uM incubated for 48 hrs by TBARS method; format: cell-based; conditions: h9c2, 48 h
In short: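 H9C2 cells were treated for 48 h at […] and lysed in ice-cold Tris/NaCl/EDTA/1% Triton with protease inhibitors. Membranes were pelleted at 1200 g for 10 min and the protein content measured. Membrane aliquots were heated at 100 °C for 30 min in 15% TCA/0.3% TBA in 0.12 N HCl, cooled and centrifuged, and the TBA adduct read at 532 nm. Values are per mg protein, mean ± SEM, n=3.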

[3] = Antiproliferative activity against human HuH7 cells assessed as growth inhibition incubated for 48 hrs by MTT assay; format: functional, cell-based; conditions: Huh-7, 48 h; in short: as §1
MCF7 = test: Antiproliferative activity against human MCF7 cells assessed as growth inhibition incubated for 48 hrs by MTT assay; format: functional, cell-based; conditions: MCF7, 48 h; in short: as §1
[4] = (§2) Cytotoxicity against rat H9c2 cells assessed as cell growth at 2.5 uM incubated for 48 hrs by MTT assay relative to control; format: cell-based; conditions: H9c2 cells, read-out: Activity
[5] = Antiproliferative activity against human BxPC3 cells assessed as growth inhibition incubated for 48 hrs by MTT assay; format: functional, cell-based; conditions: BXPC-3, 48 h; in short: as §1
[6] = Drug uptake in human LN229 cell cytoplasm at 0.6 uM incubated for 48 hrs by confocal microscopy; format: ADME, cell-based; conditions: ln229, 48 h
In short: (§3)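 LN229 cells were treated for 48 h at […] and fixed in 4% paraformaldehyde. Nuclei were counterstained with DAPI and vimentin immunostained. Compound localisation was imaged by its red signal using confocal microscopy.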

LN-229 [7] = test: Inhibition of glucose uptake in human LN229 cells assessed as glucose concentration per ug protein at 0.6 uM incubated for 48 hrs by liquid scintillation method relative to control; format: functional
[8] = Down regulation of AKT expression in human LN229 cells at 0.6 uM incubated for 48 hrs by Western blot method; format: functional, cell-based; conditions: LN-229
In short: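 LN229 cells grown in DMEM with 10% FBS and penicillin/streptomycin at 37 °C, 5% CO2, treated 48 h. Cells washed in ice-cold PBS/BSA and lysed in Triton/deoxycholate buffer with protease inhibitors. Equal protein run on SDS-PAGE, then nitrocellulose. Anti-AKT overnight in TBS/1% milk/0.05% Tween 20; tubulin also probed. HRP secondary 1 h at room temperature.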

[9] = Cytotoxicity against human LN229 cells assessed as growth inhibition at 0.6 uM incubated for 48 hrs by MTT assay relative to control; format: functional, LN-229; set-up: scale not given: the % may be the effect or the level left
H9c2 [10] = test: as §2; format: cell-based; conditions: h9c2, 48 h, 2.5 µM
LN-229 [11] = test: Induction of lipid peroxidation in human LN229 cells assessed as increase in TBARS level at 0.6 uM incubated for 48 hrs by TBARS assay; format: functional
In short: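 LN229 cells in DMEM with 10% FBS, treated 48 h. Lysed in ice-cold Tris/NaCl/EDTA/1% Triton with protease inhibitors, spun 1200 g for 10 min; membrane pellet redissolved and protein measured. Membranes heated with 15% TCA/0.3% TBA in 0.12 N HCl at 100 °C for 30 min, cooled, spun 15,000 g, read at 532 nm. TBARS expressed per mg protein; mean of three experiments.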

LN-229 [12] = test: Inhibition of glucose uptake in human LN229 cells assessed as glucose concentration per ug protein at 0.6 uM incubated for 48 hrs by liquid scintillation method (reference value: 98 +/- 8 mg/dl/ug protein); format: functional
LN-229 [13] = test: Induction of apoptosis in human LN229 cells assessed as caspase-3 activation at 0.6 uM incubated for 48 hrs by cell-free caspase-3 activity assay
LN-229 [14] = test: Induction of cell differentiation in human LN229 cells assessed as vimentin remodelling at 0.6 uM incubated for 48 hrs by immunostaining method; format: functional, cell-based
In short: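 LN229 cells were treated for 48 h at […], fixed in 4% paraformaldehyde and permeabilised 5 min in 1% Triton. They were stained with anti-vimentin (1:1000) followed by Cy3 anti-rabbit IgG (1:200, 45 min), with DAPI nuclei, and imaged by confocal microscopy.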

[15] = Drug uptake in human LN229 cell nucleus at 0.6 uM incubated for 48 hrs by confocal microscopy; format: ADME, cell-based; conditions: ln229, 48 h; in short: as §3

SMILES	IC50 (MCF7) [µM]	IC50 [1] [µM]	Activity (H9c2 [2])	IC50 [3] [µM]	viability at 48 h, 2.5 µM [4] [%]	IC50 [5] [µM]	Activity [9] [%]	also measured
O=C(NC1(C(=O)NCc2ccc(Cl)cc2)CSC2=C1C(=O)c1ccccc1C2=O)c1ccc(Cl)cc1 (configuration not stated)	0.47	0.32	Toxic	0.44	61	0.66		
Cl.O=C(CN1CCCCC1)NC1(CO)CSC2=C1C(=O)c1ccccc1C2=O (configuration not stated)	1.26	0.51	Toxic	0.96	83	2.51		
Cl.O=C(CN1CCCCC1)NC1(C(=O)NCc2ccc(Cl)cc2)CSC2=C1C(=O)c1ccccc1C2=O (configuration not stated)	0.82	0.61	Non-toxic	1.02		0.83	50	Drug uptake [6]: Active; fold change (FC) (LN-229 [7]): 2.2; fold change (FC) [8]: 2; Activity (H9c2 [10]): Non-toxic; fold change (FC) (LN-229 [11]): 5; Activity (LN-229 [12]): 215 mg/dL; fold change (FC) (LN-229 [13]): 3; Activity (LN-229 [14]): Active
Cl.O=C(CN1CCCCC1)N[C@@]1(C(=O)NCc2ccc(Cl)cc2)CSC2=C1C(=O)c1ccccc1C2=O							50	
Cl.O=C(CN1CCCCC1)N[C@]1(C(=O)NCc2ccc(Cl)cc2)CSC2=C1C(=O)c1ccccc1C2=O							48	
COc1cccc2c1C(=O)c1c(O)c3c(c(O)c1C2=O)C[C@@](O)(C(=O)CO)C[C@@H]3O[C@H]1C[C@H](N)[C@H](O)[C@H](C)O1 [DOXORUBICIN]		2.25	Toxic	1.11	53	1.78		Drug uptake [15]: Active; Activity (LN-229 [12]): 120 mg/dL
O=C(CNCc1ccc(Cl)cc1)NC1(CO)CSC2=C1C(=O)c1ccccc1C2=O (configuration not stated)	1.72	1.25		3.9		1.68		

More lines, main results first:

IC50 (MCF7) [µM]	SMILES	IC50 [1] [µM]	Activity (H9c2 [2])	IC50 [3] [µM]	viability at 48 h, 2.5 µM [4] [%]	IC50 [5] [µM]	Activity [9] [%]	also measured
> 10	O=C(NC1(CO)CSC2=C1C(=O)c1ccccc1C2=O)c1ccc(Cl)cc1 (configuration not stated)	> 10		> 10		> 10		
2.12	O=C(CNc1ccc(Cl)cc1)NC1(CO)CSC2=C1C(=O)c1ccccc1C2=O (configuration not stated)	1.23		3.51		2.18		

— ChEMBL document CHEMBL3621080, “Dihydrithieno[2,3-b]naphto-4,9-dione analogues as anticancer agents: Synthesis and in cell pharmacological studies” (Eur J Med Chem, 2015)
